Laboratory results published in ChEMBL document CHEMBL5620421, “2,6-Disubstituted 7-(naphthalen-2-ylmethyl)-7H-purines as a new class of potent antitubercular agents inhibiting DprE1” (Eur J Med Chem, 2023).
Converted amounts (≈) assume the structure as drawn. The source made the active and inactive calls. The rule behind the calls is not given here.

Experiments:
[1] = tested on: Mycobacterium tuberculosis; assay: Antitubercular activity against Mycobacterium tuberculosis CNCTC My 331/88 (H37Rv) assessed as inhibition of bacterial growth measured after 21 days of incubation by Sulas semisynthetic medium based assay; format: functional; conditions: 504 h, time 21 day
How it was run: (§1)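 Micromethod MIC in Sula's semisynthetic medium. MIC is the lowest concentration inhibiting >99% of the mycobacterial population. Isoniazid was the standard drug.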

[2] = Aqueous solubility of compound incubated for 20 mins by UV-Visible spectrophotometric analysis; format: physicochemical; conditions: buffer
How it was run: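 Solubility in ultrapure water containing 5% DMSO. Absorbance taken at each compound's λmax and compared with a six-point calibration made by serial dilution of a 50 μM standard, fitted by linear regression. Over-saturated solutions were sonicated at 37 °C for 10 min and centrifuged at 8000 RPM for 10 min. Supernatant absorbance was read, after dilution with 5% DMSO/water if above the calibration range.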

Mycobacterium avium [3] = assay: Antitubercular activity against Mycobacterium avium CNCTC My 330/88 assessed as inhibition of bacterial growth measured after 14 days of incubation by Sulas semisynthetic medium based assay; format: functional; conditions: CNCTC My 330/88, 336 h, time 14 day
How it was run: (§2)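 M. avium was tested by the micromethod in Sula's semisynthetic medium. Compounds in DMSO at 1000 to 0.5 μmol/L. Incubation at 37 °C, read at 14 and 21 days. MIC is the lowest concentration giving >99% growth inhibition.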

Klebsiella pneumoniae = assay: Antibacterial activity against ESBL negative Klebsiella pneumoniae C1950 assessed as inhibition of bacterial growth incubated for 24 to 48 hrs by microdilution broth method; format: functional, organism-based; conditions: time 24-48 hrs
How it was run: (§3)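 Clinical isolates kept at –70 °C and subcultured twice on Mueller-Hinton agar, using the second subculture. Broth microdilution in Mueller-Hinton broth at pH 7.4 with two-fold serial compound dilutions and DMSO ≤1% final. Inoculum was 10 μL of a 1.5 × 10⁸ CFU/mL suspension. Incubated at 36 °C ± 1 °C and read at 24 h and 48 h. MIC taken as 95% growth inhibition.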

Mycobacterium avium [4] = assay: Antitubercular activity against Mycobacterium avium CNCTC My 330/88 assessed as inhibition of bacterial growth measured after 21 days of incubation by Sulas semisynthetic medium based assay; format: functional; conditions: CNCTC My 330/88, 504 h, time 21 day; how it was run: as §2
[5] = tested on: Mycobacterium tuberculosis; assay: Antimycobacterial activity against XDR clinical isolate Mycobacterium tuberculosis 8666/2010 assessed as inhibition of mycobacterial growth measured after 14 to 21 days of incubation by Sulas semisynthetic medium based assay; format: functional; conditions: time 14-21 day
How it was run: (§4)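 Clinical MDR/XDR M. tuberculosis isolates were tested by the Sula's semisynthetic medium micromethod. Compounds in DMSO at 1000 to 0.5 μmol/L, in twofold-type steps. Incubation at 37 °C, read at 14 and 21 days. MIC99 is the lowest concentration inhibiting >99% of growth. Drug resistance or susceptibility of each isolate is to amikacin, clofazimine, gentamicin, ofloxacin, streptomycin and the others listed.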

[6] = tested on: Mycobacterium tuberculosis; assay: Antimycobacterial activity against MDR clinical isolate Mycobacterium tuberculosis 234/2005 assessed as inhibition of mycobacterial growth measured after 14 to 21 days of incubation by Sulas semisynthetic medium based assay; format: functional; conditions: time 14-21 day; how it was run: as §4
[7] = tested on: Mycobacterium tuberculosis; assay: Antimycobacterial activity against MDR clinical isolate Mycobacterium tuberculosis PRAHA 4 assessed as inhibition of mycobacterial growth measured after 14 to 21 days of incubation by Sulas semisynthetic medium based assay; format: functional; conditions: time 14-21 day; how it was run: as §4
[8] = tested on: Staphylococcus epidermidis; assay: Antibacterial activity against Staphylococcus epidermidis C1936 assessed as inhibition of bacterial growth incubated for 24 to 48 hrs by microdilution broth method; format: functional, organism-based; conditions: time 24-48 hrs; how it was run: as §3
[9] = tested on: Mycobacterium tuberculosis; assay: Antimycobacterial activity against MDR clinical isolate Mycobacterium tuberculosis 7357/1998 assessed as inhibition of mycobacterial growth measured after 14 to 21 days of incubation by Sulas semisynthetic medium based assay; format: functional; conditions: time 14-21 day; how it was run: as §4
[10] = tested on: Mycobacterium tuberculosis; assay: Antimycobacterial activity against MDR clinical isolate Mycobacterium tuberculosis PRAHA 131 assessed as inhibition of mycobacterial growth measured after 14 to 21 days of incubation by Sulas semisynthetic medium based assay; format: functional; conditions: time 14-21 day; how it was run: as §4
[11] = tested on: Mycobacterium tuberculosis; assay: Antimycobacterial activity against XDR clinical isolate Mycobacterium tuberculosis PRAHA 1 assessed as inhibition of mycobacterial growth measured after 14 to 21 days of incubation by Sulas semisynthetic medium based assay; format: functional; conditions: time 14-21 day; how it was run: as §4
Mycobacterium kansasii = assay: Antitubercular activity against Mycobacterium kansasii CNCTC My 235/80 assessed as inhibition of bacterial growth measured after 14 days of incubation by Sulas semisynthetic medium based assay; format: functional; conditions: CNCTC My 235/80, 336 h, time 14 day
How it was run: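 Micromethod in Sula's semisynthetic medium. MIC is the lowest concentration inhibiting >99% of the mycobacterial population. Isoniazid was the standard.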

[12] = tested on: Mycobacterium tuberculosis; assay: Antitubercular activity against Mycobacterium tuberculosis CNCTC My 331/88 (H37Rv) assessed as inhibition of bacterial growth measured after 14 days of incubation by Sulas semisynthetic medium based assay; format: functional; conditions: 336 h, time 14 day; how it was run: as §1
HepG2 = assay: Cytotoxicity against human HepG2 cells incubated for 24 hrs by MTT assay; format: functional, cell-based; conditions: HepG2, 24 h
How it was run: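 HepG2 cells in DMEM with 10% FBS, seeded at 15 × 10³ cells/well and attached overnight. Exposed for 24 h to serial dilutions prepared from DMSO stocks, final DMSO ≤1%. Then given fresh medium with 0.5 mg/mL MTT for 1 h at 37 °C. Formazan dissolved in DMSO and read at 570 nm. IC50 from 4-parameter nonlinear regression; three independent experiments in triplicate, mean ± SD.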

[13] = tested on: Mycobacterium tuberculosis; assay: Antimycobacterial activity against MDR clinical isolate Mycobacterium tuberculosis 9449/2007 assessed as inhibition of mycobacterial growth measured after 14 to 21 days of incubation by Sulas semisynthetic medium based assay; format: functional; conditions: time 14-21 day; how it was run: as §4
[14] = Intrinsic clearance in human liver microsomes at 3 uM incubated for 5 to 45 min in presence of NADPH by LC-MS analysis; format: ADME, Microsome; conditions: time 5-45 min, read-out: CLH
Staphylococcus aureus [15] = assay: Antibacterial activity against Staphylococcus aureus C1947 assessed as inhibition of bacterial growth incubated for 24 to 48 hrs by microdilution broth method; format: functional, organism-based; conditions: time 24-48 hrs; how it was run: as §3
[16] = tested on: Mycobacterium tuberculosis; assay: Antimycobacterial activity against MDR clinical isolate Mycobacterium tuberculosis 8666/2010 assessed as inhibition of mycobacterial growth measured after 14 to 21 days of incubation by Sulas semisynthetic medium based assay; format: functional; conditions: time 14-21 day; how it was run: as §4
Staphylococcus aureus [17] = assay: Antibacterial activity against methicilin-resistant Staphylococcus aureus C1923 assessed as inhibition of bacterial growth incubated for 24 to 48 hrs by microdilution broth method; format: functional, organism-based; conditions: time 24-48 hrs
How it was run: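 Clinical isolates, stored at −70 °C, were passaged twice on Mueller-Hinton agar. Broth microdilution in Mueller-Hinton broth, pH 7.4, with twofold serial dilutions. DMSO was at most 1% final. Inoculum 1.5 × 10⁸ CFU/mL suspension. MIC is 95% growth inhibition, read after 24 and 48 h at 36 °C.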

H9c2 = assay: Cytotoxicity against rat H9c2 cells assessed as cell viability at 50 uM incubated for 72 hrs by MTT spectrophotometric analysis relative to control; format: functional; conditions: read-out: Activity
How it was run: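 HepG2 or rat H9c2 cells in DMEM with FBS, seeded at 10,000 cells/well. Treated 24 h later for 72 h, with 0.1% DMSO vehicle and 1% Triton X-100 as controls. MTT added (3 mg/mL solution) for 2 h at 37 °C, then cells lysed in isopropanol/0.1 M HCl/5% Triton X-100. Read at 570 nm minus 690 nm. Viability expressed as % of vehicle; IC50 derived where reached. At least four independent experiments.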

| SMILES | MIC99 [1] [µM] | solubility at 20 min [2] [µM] | MIC99 (Mycobacterium avium [3]) [µM] | Activity (Klebsiella pneumoniae) | MIC99 (Mycobacterium avium [4]) [µM] | MIC99 [5] [µM] | MIC99 [6] [µM] | MIC99 [7] [µM] | Activity [8] | MIC99 [9] [µM] | MIC99 [10] [µM] | MIC99 [11] [µM] | MIC99 (Mycobacterium kansasii) [µM] | MIC99 [12] [µM] | IC50 (HepG2) [µM] | MIC99 [13] [µM] | microsomal CLint at 3 µM [14] [µL/min/mg] | Activity (Staphylococcus aureus [15]) | MIC99 [16] [µM] | Activity (Staphylococcus aureus [17]) | other results |
| --- | --- | --- | --- | --- | --- | --- | --- | --- | --- | --- | --- | --- | --- | --- | --- | --- | --- | --- | --- | --- | --- |
| c1ccc(CNc2nc(N3CCOCC3)nc3ncn(Cc4ccc5ccccc5c4)c23)cc1 | 4 (≈ 1.8 µg/mL) | 58.9 (≈ 26.5 µg/mL) | 64 (≈ 28.8 µg/mL) | inactive | 64 (≈ 28.8 µg/mL) | 4 (≈ 1.8 µg/mL) | 2 (≈ 0.901 µg/mL) | 4 (≈ 1.8 µg/mL) | inactive | 2 (≈ 0.901 µg/mL) | 4 (≈ 1.8 µg/mL) | 4 (≈ 1.8 µg/mL) | 4 (≈ 1.8 µg/mL) | 2 (≈ 0.901 µg/mL) | 33.8 | 4 (≈ 1.8 µg/mL) | 72.1 | inactive | 4 (≈ 1.8 µg/mL) | inactive |  |
| Nc1nc(N2CCOCC2)nc2ncn(Cc3ccc4ccccc4c3)c12 | 2 (≈ 0.721 µg/mL) | 97.7 (≈ 35.2 µg/mL) | > 500 | inactive | > 500 | 4 (≈ 1.44 µg/mL) |  |  | inactive |  | 2 (≈ 0.721 µg/mL) |  | 16 (≈ 5.77 µg/mL) | 1 (≈ 0.36 µg/mL) | > 125 | 2 (≈ 0.721 µg/mL) | 16.8 | inactive | 2 (≈ 0.721 µg/mL) | inactive | viability at 50 µM (H9c2): 91.7% |
| O=c1[nH]c(N2CCOCC2)nc2ncn(Cc3ccc4ccccc4c3)c12 | 4 (≈ 1.45 µg/mL) | 46.9 (≈ 16.9 µg/mL) | > 500 | inactive | > 500 | 64 (≈ 23.1 µg/mL) | 16 (≈ 5.78 µg/mL) | 16 (≈ 5.78 µg/mL) | inactive | 32 (≈ 11.6 µg/mL) | 32 (≈ 11.6 µg/mL) | 64 (≈ 23.1 µg/mL) | 64 (≈ 23.1 µg/mL) | 4 (≈ 1.45 µg/mL) | > 125 | 32 (≈ 11.6 µg/mL) | 12.6 | inactive | 32 (≈ 11.6 µg/mL) | inactive | viability at 50 µM (H9c2): 86% |
| COc1nc(N2CCOCC2)nc2ncn(Cc3ccc4ccccc4c3)c12 | 4 (≈ 1.5 µg/mL) |  | 250 (≈ 93.9 µg/mL) | inactive | 500 (≈ 188 µg/mL) | 8 (≈ 3 µg/mL) | 16 (≈ 6.01 µg/mL) | 8 (≈ 3 µg/mL) | inactive | 16 (≈ 6.01 µg/mL) | 8 (≈ 3 µg/mL) | 16 (≈ 6.01 µg/mL) | 32 (≈ 12 µg/mL) | 2 (≈ 0.751 µg/mL) | 64.3 | 8 (≈ 3 µg/mL) |  | inactive | 8 (≈ 3 µg/mL) | inactive | viability at 50 µM (H9c2): 92.6% |
